From paper PMC8178987 (Chemical Science, 2020) come the findings set out here.

pKd: −log10 of the molar value.

Common to all, as to assay type: binding
The subject of assay [1] is gpPorA. Nature of the assay: Single-channel recording of peptide interaction/translocation with gpPorA. To be noted: for discrimination of R4 and R9 in competitive blocking: R4 10 µM, cis and R9 100 nM, 150 mM KCl.
In assay [2] the test system is pPorA-C24. The conditions noted are these: subconductance pores; R6 1 µM cis; R9 0.5 µM; 150 mM KCl, pH 7.4.
Assay [3] deals with pPorA-A24. Description: Single-channel recording of peptide interaction with pPorA-A24. The gist of the method:
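Single pores in planar lipid bilayers formed on an aperture prepainted with hexadecane in n-pentane (5 mg mL−1). Test peptide added to the cis side in 0.15 M KCl, 10 mM HEPES, pH 7.4, recorded at −5 and −20 mV. Current was digitally filtered at 4 and 7 kHz with an 8-pole Bessel filter. τoff came from dwell-time histograms.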

Assay [4] has as its system pPorA-K24. Description: Single-channel recording of peptide interaction with pPorA-K24. The conditions noted are these: for ion current blockages: cis, 0.15 M KCl, pH 7.4.
[5] abbreviates: 0.5 μM, cis, negative voltages, 0.15 M KCl, pH 7.4.
[6] abbreviates: 0.5 μM, trans, +10 mV to +35 mV, 0.15 M KCl, pH 7.4.

On to hexaarginine [R6], for which the “blockage events” value in assay [1] (0.5 μM, cis, above −25 mV, 0.15 M KCl, pH 7.4) is reported as “not resolved accurately”; in assay [1] (0.5 μM, cis, higher positive voltages, 0.15 M KCl, pH 7.4) it was “no blockage events were observed”. For the same substance, the “ion current blockage (block)” value in assay [1] (setting [5]) was 100%. Also, the “frequency of blockage events” value in assay [1] (0.5 μM, cis, −5 mV to −25 mV, 0.15 M KCl, pH 7.4) is “decreased with an increase in the voltage”. Further, the “ion current blockages” value was “time-resolved ion current blockages” in assay [1] (0.5 μM, trans, 0.15 M KCl, pH 7.4); “combination of strong and weak ion current blockages” in assay [2]. Further, the “asymmetry in peptide binding/translocation between cis and trans sides” value in assay [1] (0.5 μM, 0.15 M KCl, pH 7.4) is given as “no significant asymmetry”. Moreover, the pKd in assay [1] (read-out: KDcis, cis, −10 mV, 0.15 M KCl, pH 7.4) is 5.28.
nonaarginine [R9]: the “ion current blockages” value in assay [1] (0.5 μM, cis, above +40 mV, 0.15 M KCl, pH 7.4) is given as “less frequent ion current blockages”; in assay [1] (0.5 μM, cis, pH 7.4, 0.15 M KCl, compared with pH 4.5), “voltage-dependent well-defined ion current blockages”; in assay [1] (0.5 μM, cis, −5 mV, −10 mV and −15 mV, pH 4.5, citrate buffer, 0.15 M KCl), “short-lived, less frequent ion current blockages”; in assay [1] (0.5 μM, cis, −20 mV and −25 mV, pH 4.5, citrate buffer, 0.15 M KCl) it was “no prominent blockage events”; in assay [1] (1 μM, cis, added after D9 to the same pores, 0.15 M KCl, pH 7.4), “voltage-dependent intense blockage events”; in assay [1] (100 μM, cis, −20 mV, −30 mV and −50 mV, 1 M KCl, pH 7.4) it was “less frequent to unresolved ion current blockages”. Also, the “ion current blockages” value in assay [3] (0.5 μM, cis, −5 mV to −20 mV, 0.15 M KCl, pH 7.4) was “ion current blockages exclusively at negative voltages”; in assay [2] it was “combination of strong and weak ion current blockages”. Besides, the “frequency of ion current blockages” value in assay [1] (0.5 μM, cis, above −40 mV, 0.15 M KCl, pH 7.4) is “considerably reduced”. Moreover, the “ion current blockage (block)” value in assay [1] (setting [5]) was 100%; in assay [1] (setting [6]), 100%; in assay [1] (100 μM, cis, −10 mV, 1 M KCl, pH 7.4), around 70%. For the same substance, the “pore state on peptide addition” value in assay [1] (0.5 μM, cis, −5 mV, 0.15 M KCl, pH 7.4) is given as “predominantly remained closed”. Besides, the “voltage dependence of kon and koff” value is “increased with the voltage” in assay [1] (0.5 μM, cis, −10 mV to −35 mV, 0.15 M KCl, pH 7.4); “an increase in the kon and koff” in assay [1] (setting [6]). Further, the τoff in assay [1] (0.5 μM, trans, +10 mV, 0.15 M KCl, 10 mM HEPES, pH 7.4, n = 3) turned out to be 35 ± 3 ms; in assay [1] (100 μM, cis, −10 mV, 1 M KCl, 10 mM HEPES, pH 7.4, n = 3), 0.14 ± 0.02 ms. Besides, the “ion current blockages against the electrophoretic pulling” value in assay [1] (0.5 μM, trans, negative voltages, 0.15 M KCl, pH 7.4) is “ion current blockages against the electrophoretic pulling was observed”. In addition, the “asymmetry in peptide binding/translocation between cis and trans sides” value in assay [1] (0.5 μM, 0.15 M KCl, pH 7.4) is recorded as “well-defined asymmetry”. Besides, the “discrimination of R4 and R9 in competitive blocking” value in assay [1] (cis, −20 mV and −25 mV, pH 7.4) was “discriminated based on τoff”. For the same substance, the “binding affinity” value in assay [3] (directly formed pPorA compared to self-assembled gpPorA) was “less affinity”.
Turning to nonaaspartate [D9], the “ion current blockages” value in assay [1] (100 μM, cis, different peptide concentrations and voltages, 0.15 M KCl, pH 7.4) is “did not produce any ion current blockages”; in assay [4] (0.5 μM), “did not produce defined ion current blockages”; in assay [4] (10 μM, +50 mV), “very short, less frequent ion current blockage”; in assay [4] (10 μM, negative voltages), “no ion current blockages were observed”. The “binding affinity” value in assay [4] (compared with R9 binding to cation-selective gpPorA (C24)) is reported as “weak D9 peptide binding”.
tetraarginine [R4]: the “binding to pore” value in assay [1] (10 μM, cis/trans, 0.15 M KCl, pH 7.4) was “weak electrostatic binding”. In assay [1] (10 μM, cis, negative voltages to −75 mV, 0.15 M KCl, pH 7.4), the “frequency of the blockage events” value is on record as “increased with the voltage”. Moreover, the “ion current blockages” value in assay [1] (10 μM, cis, positive voltages, 0.15 M KCl, pH 7.4) was “No peptide-induced ion current blockages were detected”; in assay [1] (10 μM, cis, −25 mV, 0.15 M KCl, pH 7.4), “occasional ion current blockages”; in assay [1] (10 μM, trans, higher positive voltages, 0.15 M KCl, pH 7.4), “short, less frequent blockage events”. In assay [1] (10 μM, cis, −75 mV, 0.15 M KCl, 10 mM HEPES, pH 7.4, n = 3), the “τoff (mean dwell time of blocking)” value is recorded as 165 ± 15 μs. In addition, the “discrimination of R4 and R9 in competitive blocking” value in assay [1] (cis, −20 mV and −25 mV, pH 7.4) is recorded as “discriminated based on τoff”.
